Reference: ChEMBL document CHEMBL3232995, “Synthesis and evaluation of effective photoaffinity probe molecule of furospinosulin-1, a hypoxia-selective growth inhibitor” (Bioorg Med Chem, 2014)
Activity calls are given as the source filed them. No cut-off for these calls is given here.

How the values were obtained:
[1] = test system: DU-145; assay: Antiproliferative activity against human DU145 cells under normoxia condition assessed as growth inhibition at 10 to 100 uM after 24 hrs by MTT assay; assay type: functional, cell-based
Outline: (§1)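 DU145 cells were grown in RPMI 1640 with heat-inactivated 10% FBS and kanamycin (50 µg/ml) under humidified 5% CO2 at 37 °C and seeded at 1 × 10⁴ cells/well. Growth under normoxic conditions was measured by colorimetric MTT assay. Inhibition was taken relative to parallel negative controls.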

[2] = test system: DU-145; assay: Antiproliferative activity against human DU145 cells under hypoxia condition assessed as growth inhibition at 10 to 100 uM after 24 hrs by MTT assay; assay type: functional, cell-based
Outline: (§2)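 DU145 human prostate cancer cells kept in RPMI 1640 with 10% heat-inactivated FBS and kanamycin (50 µg/ml), 5% CO2, 37 °C. Seeded at 1 × 10⁴ cells/well. Held 4 h normoxic, then 12 h under 1% O2/5% CO2/94% N2 to induce hypoxia genes. Compound then added and plates kept a further 24 h hypoxic. Read-out by MTT, with inhibition as percent of parallel negative controls.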

[3] = test system: DU-145; assay: Antiproliferative activity against human DU145 cells under hypoxia condition assessed as growth inhibition at 3 to 30 uM after 24 hrs by MTT assay; assay type: functional, cell-based; outline: as §2
[4] = test system: DU-145; assay: Inhibition of transcription factor complex formation in hypoxia-induced human DU145 cells assessed as reduction in nuclear proteins and Sp1 oligonucleotide probe complex at 100 to 300 uM by EMSA; assay type: functional, cell-based
Outline: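 Nuclear extracts were made from DU145 cells under normoxia or hypoxia. They were pre-incubated on ice for 20 min with compound (100 or 300 µM) in binding buffer: 10 mM Tris-HCl pH 7.5, 50 mM KCl, 5 mM MgCl2, 1 mM DTT, 1% glycerol, BSA, poly(dI-dC). Then 5'-biotinylated Sp1 oligonucleotide (4 fmol per 20 µL) was added for 15 min at room temperature. Complexes were resolved on 5% native PAGE in 0.5× TBE, blotted, and detected by streptavidin-HRP/ECL.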

[5] = test system: DU-145; assay: Antiproliferative activity against normoxia-induced human DU145 cells assessed as growth inhibition after 24 hrs by MTT assay; assay type: functional, cell-based; outline: as §1
[6] = test system: CCRF S-180; assay: Antitumor activity against mouse S180 cells allografted in ddY mouse assessed as tumor growth at 5 mg/kg, po administered once every 2 days for 2 weeks relative to control; details: CCRF S-180, po
[7] = test system: Mus musculus; assay: Toxicity in mouse S180 cells allografted in ddY mouse assessed as weight loss at 5 to 25 mg/kg, po administered once every 2 days for 2 weeks relative to control; assay type: organism-based, CCRF S-180; set-up: dose 5-25 mg/kg, route oral; details: in vivo
Outline: (§3)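 Female ddY mice, 6 weeks old, received S180 sarcoma cells (1 × 10⁶ cells/body) subcutaneously in the right ventral flank. Dosing began one week after implantation: oral suspension in 1% CMC-Na, every other day for 2 weeks (7 doses). Tumors were excised and weighed to give the inhibition ratio against control. Four mice per group. Weight loss and diarrhea were watched throughout.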

[8] = test system: CCRF S-180; assay: Antitumor activity against mouse S180 cells allografted in ddY mouse assessed as tumor growth at 25 mg/kg, po administered once every 2 days for 2 weeks relative to control; details: CCRF S-180, po
[9] = test system: CCRF S-180; assay: Antitumor activity against mouse S180 cells allografted in ddY mouse assessed as tumor growth at 10 mg/kg, po administered once every 2 days for 2 weeks relative to control; details: CCRF S-180, po
[10] = test system: Mus musculus; assay: Toxicity in mouse S180 cells allografted in ddY mouse assessed as diarrhea at 5 to 25 mg/kg, po administered once every 2 days for 2 weeks relative to control; assay type: organism-based, CCRF S-180; set-up: dose 5-25 mg/kg, route oral; details: in vivo; outline: as §3
[11] = test system: DU-145; assay: Antiproliferative activity against human DU145 cells under hypoxia condition assessed as growth inhibition after 24 hrs by MTT assay; assay type: functional, cell-based; outline: as §2

Structure (SMILES) | growth inhibition (GI) [1] | growth inhibition (GI) [2] | growth inhibition (GI) [3] | Activity [4] | other results
C/C(=C\CC/C(C)=C/CC/C(C)=C/CC/C(C)=C/CCc1ccoc1)CO | Active | Active |  |  | 
CC(C)=CCC/C(C)=C/CC/C(C)=C/CC/C(C)=C/CCc1ccoc1 | Active | Active |  |  | 
CC(=O)OC/C(C)=C/CC/C(C)=C/CC/C(C)=C/CC/C(C)=C/CCc1ccoc1 | Active | Active |  |  | 
CC#CCC/C(C)=C/CC/C(C)=C/CC/C(C)=C/CC/C(C)=C/CCc1ccoc1 | Active | Active |  |  | 
C/C(=C\CC/C(C)=C/CCc1ccoc1)CC/C=C(\C)CC/C=C(\C)CCc1cn(CCOCCOCCOCCNC(=O)CSC[C@H](NC(=O)c2ccc(C(=O)c3ccccc3)cc2)C(=O)NCCOCCOCCOCCn2cc(CNC(=O)CCCC[C@@H]3SC[C@@H]4NC(=O)N[C@@H]43)nn2)nn1 |  |  | Active | Active | 
C#CC/C(C)=C/CC/C(C)=C/CC/C(C)=C/CC/C(C)=C/CCc1ccoc1 | Active | Active |  |  | 
C/C(=C\CC/C(C)=C/CCc1ccoc1)CC/C=C(\C)CC/C=C(\C)CCc1cn(CCCNC(=O)CSC[C@H](NC(=O)c2ccc(C(=O)c3ccccc3)cc2)C(=O)NCCOCCOCCOCCn2cc(CNC(=O)CCCC[C@@H]3SC[C@@H]4NC(=O)N[C@@H]43)nn2)nn1 |  |  | inactive | inactive | 
C#CCOC/C(C)=C/CC/C(C)=C/CC/C(C)=C/CC/C(C)=C/CCc1ccoc1 | Active | Active |  |  | 
C/C(=C\CC/C(C)=C/CCc1ccoc1)CC/C=C(\C)CC/C=C(\C)CCc1cn(CCCCCNC(=O)CSC[C@H](NC(=O)c2ccc(C(=O)c3ccccc3)cc2)C(=O)NCCOCCOCCOCCn2cc(CNC(=O)CCCC[C@@H]3SC[C@@H]4NC(=O)N[C@@H]43)nn2)nn1 |  |  | inactive | inactive | 
C/C(=C\CC/C(C)=C/CCc1ccoc1)CC/C=C(\C)CC/C=C(\C)CCc1cn(CCOCCOCCNC(=O)CSC[C@H](NC(=O)c2ccc(C(=O)c3ccccc3)cc2)C(=O)NCCOCCOCCOCCn2cc(CNC(=O)CCCC[C@@H]3SC[C@@H]4NC(=O)N[C@@H]43)nn2)nn1 |  |  | Active | Active | 
C#CCC/C(C)=C/CC/C(C)=C/CC/C(C)=C/CC/C(C)=C/CCc1ccoc1 | Active | Active |  |  | growth inhibition (GI) [5]: Dose-dependent effect; level, % of control at 5 mg/kg [6]: 45%; Activity [7]: Non-toxic; level, % of control at 25 mg/kg [8]: 11%; level, % of control at 10 mg/kg [9]: 26%; Activity [10]: Non-toxic; growth inhibition (GI) [11]: Dose-dependent effect
